Experimental data as given in article PMC12612033 (Scientific Reports, 2025).

Molecular target: T1, α-glucosidase (Saccharomyces cerevisiae, UniProt P53341)
Experiment: α-Glucosidase kinetic study
Assay type: biochemical
Conditions: Lineweaver–Burk plot; Km increases, Vmax unchanged

T1 sequence (P53341 whole entry): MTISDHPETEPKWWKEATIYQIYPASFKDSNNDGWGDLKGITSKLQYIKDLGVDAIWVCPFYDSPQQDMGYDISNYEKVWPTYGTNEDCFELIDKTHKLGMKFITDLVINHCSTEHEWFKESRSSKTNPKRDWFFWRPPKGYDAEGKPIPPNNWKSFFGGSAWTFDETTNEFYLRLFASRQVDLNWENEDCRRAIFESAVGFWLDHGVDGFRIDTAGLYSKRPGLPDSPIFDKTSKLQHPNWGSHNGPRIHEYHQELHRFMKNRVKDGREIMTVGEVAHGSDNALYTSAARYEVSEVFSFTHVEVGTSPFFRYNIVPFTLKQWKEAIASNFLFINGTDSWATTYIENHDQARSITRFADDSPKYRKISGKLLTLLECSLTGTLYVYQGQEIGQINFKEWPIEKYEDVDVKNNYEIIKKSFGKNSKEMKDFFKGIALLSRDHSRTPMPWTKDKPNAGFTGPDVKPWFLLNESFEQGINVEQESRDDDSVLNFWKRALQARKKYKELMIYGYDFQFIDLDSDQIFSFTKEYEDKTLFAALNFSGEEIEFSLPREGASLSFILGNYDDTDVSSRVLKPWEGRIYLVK

Structure (SMILES)	Mode of inhibition
Nc1c(-c2ccc(Cl)cc2)nc2ncnn2c1-c1ccc(Cl)cc1 [9s, 5,7-Bis(4-chlorophenyl)-[1,2,4]triazolo[1,5-a]pyrimidin-6-amine]	competitive

Test system: α-amylase
Experiment: α-Amylase inhibition assay
Assay type: biochemical
Conditions: at a concentration of 100 µM, mean ± SD

Structure (SMILES)	Inhibition of α-amylase activity (%)
C[C@H]1O[C@H](O[C@H]2[C@H](O)[C@@H](O)[C@@H](O[C@H]3[C@H](O)[C@@H](O)C(O)O[C@@H]3CO)O[C@@H]2CO)[C@H](O)[C@@H](O)[C@@H]1N[C@H]1C=C(CO)[C@@H](O)[C@H](O)[C@H]1O (stereo partly drawn) [Acarbose]	50.1 ± 0.5

Molecular target: T1, α-glucosidase
Experiment: Circular dichroism spectroscopy of α-glucosidase secondary structure
Conditions: CD, α-glucosidase in the presence of 9s
Method in brief: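 Far-UV CD spectra (190–240 nm) recorded for yeast α-glucosidase alone and for its complex with the test compound. Spectra were deconvoluted into α-helix, β-sheet, β-turn and random-coil fractions, and the complex was compared with native enzyme.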

Structure (SMILES)	Random coils content of α-glucosidase [%]	α-Helix content of α-glucosidase [%]	β-Turn content of α-glucosidase [%]
Nc1c(-c2ccc(Cl)cc2)nc2ncnn2c1-c1ccc(Cl)cc1 [9s, 5,7-Bis(4-chlorophenyl)-[1,2,4]triazolo[1,5-a]pyrimidin-6-amine]	0	41.2	51.4

Molecular target: Saccharomyces cerevisiae α-glucosidase (Saccharomyces cerevisiae, UniProt P53341)
Experiment: α-Glucosidase inhibition assay
Assay type: biochemical
Conditions: not given

Chain of Saccharomyces cerevisiae α-glucosidase (P53341 whole entry): as above

Structure (SMILES)	IC50 [µM]
Nc1c(-c2ccccc2)nc2ncnn2c1-c1ccc(Cl)cc1 [9c, 7-(4-Chlorophenyl)-5-phenyl-[1,2,4]triazolo[1,5-a]pyrimidin-6-amine]	56.2 ± 0.68
COc1ccc(-c2c(N)c(-c3ccccc3)nc3ncnn23)cc1 [9b, 7-(4-Methoxyphenyl)-5-phenyl-[1,2,4]triazolo[1,5-a]pyrimidin-6-amine]	70.85 ± 0.27
Cc1ccc(-c2nc3ncnn3c(-c3ccccc3)c2N)cc1 [9h, 7-Phenyl-5-(p-tolyl)-[1,2,4]triazolo[1,5-a]pyrimidin-6-amine]	94.52 ± 0.72
COc1ccc(-c2nc3ncnn3c(-c3ccccc3)c2N)cc1 [9m, 5-(4-Methoxyphenyl)-7-phenyl-[1,2,4]triazolo[1,5-a]pyrimidin-6-amine]	72.4 ± 0.98
Nc1c(-c2ccccc2)nc2ncnn2c1-c1cccs1 [9g, 5-Phenyl-7-(thiophen-2-yl)-[1,2,4]triazolo[1,5-a]pyrimidin-6-amine]	140 ± 1.55
Nc1c(-c2ccc(Cl)cc2)nc2ncnn2c1-c1ccccc1 [9q, 5-(4-Chlorophenyl)-7-phenyl-[1,2,4]triazolo[1,5-a]pyrimidin-6-amine]	58.11 ± 0.34
Nc1c(-c2ccccc2)nc2ncnn2c1-c1ccccc1 [9a, 5,7-Diphenyl-[1,2,4]triazolo[1,5-a]pyrimidin-6-amine]	97.02 ± 0.83
Cc1ccc(-c2nc3ncnn3c(-c3cccs3)c2N)cc1 [9l, 7-(Thiophen-2-yl)-5-(p-tolyl)-[1,2,4]triazolo[1,5-a]pyrimidin-6-amine]	151.3 ± 0.56
COc1ccc(-c2c(N)c(-c3ccc(Cl)cc3)nc3ncnn23)cc1 [9r, 5-(4-Chlorophenyl)-7-(4-methoxyphenyl)-[1,2,4]triazolo[1,5-a]pyrimidin-6-amine]	41.5 ± 0.56
Nc1c(-c2ccc(Cl)cc2)nc2ncnn2c1-c1ccc(Cl)cc1 [9s, 5,7-Bis(4-chlorophenyl)-[1,2,4]triazolo[1,5-a]pyrimidin-6-amine]	24.32 ± 0.18
COc1ccc(-c2nc3ncnn3c(-c3ccc(Cl)cc3)c2N)cc1 [9o, 7-(4-Chlorophenyl)-5-(4-methoxyphenyl)-[1,2,4]triazolo[1,5-a]pyrimidin-6-amine]	37.18 ± 0.23
COc1ccc(-c2nc3ncnn3c(-c3ccc(OC)cc3)c2N)cc1 [9n, 5,7-Bis(4-methoxyphenyl)-[1,2,4]triazolo[1,5-a]pyrimidin-6-amine]	52.66 ± 0.3
Nc1c(-c2ccccc2)nc2ncnn2c1-c1ccc(Br)cc1 [9f, 7-(4-Bromophenyl)-5-phenyl-[1,2,4]triazolo[1,5-a]pyrimidin-6-amine]	65.09 ± 0.38
